Dynein cargo inh – blocks dynein driven cargo transport along microtubules; 3617.4 mouse cells, GR-EGFP nuclear translocation imaging; test concentration mostly 20 µM; stimulated with dexamethasone, 1 µM; hits give low values; z-score, hits read low; 220,000 compounds, 0.47% hits; AID 1381;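 active means plate z-score of nuclear minus cytoplasmic receptor signal below a set negative limit, without overly bright fluorescence or cell loss, cut at about -3.5 in these data, passing the limit was not always enough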;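 further: z-score of nuclear minus cytoplasmic ring GR-EGFP intensity difference per well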
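Buffer or medium – tet-free medium with charcoal-stripped serum · Signal – automated 10x imaging of fixed Hoechst-stained cells · Also added – dexamethasone agonist, 1.0 µM final, for 30 min · Incubation – induction 48 h, compound 1 h, agonist 30 min · Read-out – GR-EGFP nuclear translocation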
B2AR ag – activates human beta-2 adrenergic receptor causing internalization; AID 504454; P07550; response, % (no concentration beside the values); 340,000 compounds, 0.43% hits; Am2.2-beta2AR cells, FAP receptor internalization, flow cytometry;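 active means response above a set limit, near 3 SD of response in nonfluorescent compounds, cut at about 42% in these data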
Target sequence (P07550 whole entry, looked up): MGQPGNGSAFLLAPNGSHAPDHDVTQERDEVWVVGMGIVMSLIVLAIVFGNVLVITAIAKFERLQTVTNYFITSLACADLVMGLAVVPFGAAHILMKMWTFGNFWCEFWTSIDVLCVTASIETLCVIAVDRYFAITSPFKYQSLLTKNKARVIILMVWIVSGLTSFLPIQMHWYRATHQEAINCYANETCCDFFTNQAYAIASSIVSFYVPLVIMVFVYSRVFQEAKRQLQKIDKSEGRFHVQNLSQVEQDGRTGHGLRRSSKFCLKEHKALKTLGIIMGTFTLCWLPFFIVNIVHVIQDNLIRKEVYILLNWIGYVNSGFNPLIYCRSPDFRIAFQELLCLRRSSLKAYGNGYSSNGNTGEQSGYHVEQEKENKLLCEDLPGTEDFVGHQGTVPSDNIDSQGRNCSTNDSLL
MEKK2 WT-MEK5 – raises or lowers MEK5 binding to wildtype human MEKK2 PB1 domain; Q9Y2U5; bead flow cytometry, Alexa488-MEK5 binding to MEKK2 WT; actives lie on both sides; binding response (% of control), % at 10 µM; 290,000 compounds, 1.1% hits; AID 1531; in the data active means binding response below about 67% or above about 130%
MEKK3 PB1 HTS – raises or lowers MEK5 binding to the human MEKK3 PB1 domain | 290,000 compounds, 1.4% hits | Q99759 | binding response (% of control), % at 10 µM | AID 1529 | bead-based flow cytometry, Alexa488-MEK5 binding to MEKK3; actives lie on both sides; 0 = blocked by unlabeled MEK5, 100 = vehicle;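 active means binding response more than 3 SD above or below the average of its plate-row segment, actives on both sides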;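 further: Alexa488 bead fluorescence after subtracting the streptavidin-only scavenger bead signal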
ATG4B inh – ATG4B (human) cysteine protease inhibition; inhibition, % at 8.33 µM; 340,000 compounds, 0.51% hits; Q9Y4P1; AID 504462; ATG4B cleavage of LC3-PLA2, NBD-HPC fluorescence, 1 h; in the data active means inhibition above about 40%
MEKK2mut PB1 HTS – signal of MEK5 binding to mutant human MEKK2 PB1 domain. percent response, % at 10 µM. AID 1530. 290,000 compounds, 0.35% hits. bead flow cytometry, Alexa488-MEK5 binding to MEKK2 mutant; in the data active means percent response above about 24%, passing the limit was not always enough
Beta2AR ag CP1 – activates human beta-2 adrenergic receptor. shares compounds with B2AR ag. Am2.2-beta2AR cells, FAP surface receptor, flow cytometry; hits give low values. percent response (surface receptor), % at 10 µM. 1,100 compounds, 25% hits;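 active means surface receptor percent response at or below 58%, roughly 3 SD from nonfluorescent compounds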
FAP fluor counter – fluorescence artifact in beta-2AR agonist FAP counterscreen; calls only at 10 µM; shares compounds with B2AR ag; 1,100 tested, under 10 active; Am2.2 cells, FAP fluorogen flow cytometry; hits give low values;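 active means percent response below a set limit in fluorescence channel 1 and below 50% in channel 8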
* hit, by the source's call; i = inactive; · = not tested or not shown; ! = not confirmed by another sample. Shown are actives, neighbours in structure and some others; about 2.9% of the full set was active somewhere.

SMILES	Dynein cargo inh	B2AR ag	MEKK2 WT-MEK5	MEKK3 PB1 HTS	ATG4B inh	MEKK2mut PB1 HTS	Beta2AR ag CP1	FAP fluor counter
COc1ccc(-c2nn(-c3ccccc3)cc2C(=O)N2c3ccc(C)cc3C3CN(C)CCC32)cc1 (stereo not drawn)	0.507	70.5*	126.0	102.0	0.1	20.0	90.4	i
CCOC(=O)COc1cccc2c(=O)n(CC(=O)NCc3ccc(F)cc3)ccc12	-0.935	50.6*	104.0	102.0	-8.8	-13.0	73.5	i
COc1ccc([C@H]2/C=C\CN(C(=O)c3ccc(C)cc3)[C@@H](C)C(=O)N2Cc2ccc(F)cc2)cc1	·	14.7	107.0	107.0	-0.5	2.0	105.9	i
CN(C(=O)c1ccc(COc2ccccc2Br)o1)c1ccccc1	-0.407	3.6	102.0	105.0	25.7	1.0	·	·
C[C@@H]([C@H](O)c1ccccc1)N(C)C(=S)Nc1ccccc1	·	-4.2	105.0	107.0	1.9	7.0	·	·
COc1ccc([C@H]2/C=C\CN(Cc3ccc(N(C)C)cc3)[C@@H](C)C(=O)N2Cc2ccc(F)cc2)cc1	·	113.2*	108.0	101.0	5.4	1.0	28.9*	i
COc1ccc(C2CC(c3cccs3)=NN2C(=O)CCC(=O)O)cc1 (stereo not drawn)	·	-5.9	96.0	92.0	-4.2	1.0	·	·
CCOc1ccc2nc(N3C(=O)CNC3=S)sc2c1	1.07	3.2	96.0	100.0	-10.7	1.0	103.5	i
COc1ccc(OC)c(CCNC(=O)C2CCN(c3nnc(-n4cccc4)s3)CC2)c1	1.72	51.2*	113.0	109.0	-7.3	6.0	88.7	i
CCc1ccc(OCCOCC(O)CNC(C)CC)cc1 (stereo not drawn)	0.286	74.2*	104.0	98.0	-7.5	-1.0	102.5	i
O=C(NC(Cc1ccccc1)C(=O)N1CCN(c2ccccc2O)CC1)c1ccccc1 (stereo not drawn)	·	2.4	·	·	3.4	·	·	·
CCc1c(C)nc(SCC(=O)NNC(=O)c2ccco2)[nH]c1=O	·	-2.5	98.0	95.0	-5.1	2.0	·	·
S=c1nc2ccccc2c2nc(-c3ccccc3)[nH]n12	-0.854	2.3	·	·	2.2	·	·	i
CCn1cc(C(=O)O)c(=O)c2cc(F)c(N3CCN(S(=O)(=O)c4ccc(NC(C)=O)cc4)CC3)cc21	-0.224	56.2*	98.0	101.0	-3.4	25.0	75.9	i
N#C/C(=C\c1c(Cl)cccc1Cl)c1nc2ccccc2o1	-0.43	-3.3	100.0	108.0	5.2	0.0	141.8	i
O=C(CCl)Nc1ccccc1Sc1ccccc1	-0.633	3.0	101.0	104.0	10.4	-2.0	·	·
COc1ccc(OCC(=O)Nc2ccc(NC(=O)c3cccs3)cc2)cc1	·	54.5*	94.0	95.0	4.8	3.0	74.5	i
CCN1CCN(CCCNC(=O)C2CCN(c3nnc(-n4cccc4)s3)CC2)CC1	·	-1.5	117.0	103.0	4.2	10.0	·	·
COc1ccc(OC)c(C(=O)N2CCC(C(=O)c3ccc(F)cc3)CC2)c1	-0.598	4.4	95.0	94.0	0.6	-2.0	·	·
COc1ccc(C(CCNCc2ccccc2)c2ccc(F)cc2)cc1 (stereo not drawn)	-0.982	16.4	103.0	94.0	8.3	5.0	85.1	i
O=c1ccc2cc3c4c(c2o1)CCCN4CCC3	1.79	15.3	89.0	92.0	-9.0	-7.0	·	·
Cc1cc(S(=O)(=O)N2CCOCC2)ccc1OCC(=O)Nc1ccc(F)cc1F	·	1.4	96.0	103.0	-8.0	-3.0	105.4	i
O=C(Nc1ccc2oc(-c3ccc4ccccc4c3)nc2c1)c1ccc2c(c1)OCCO2	2.27	42.9*	97.0	104.0	4.4	-3.0	20.2*	i
O=C(O)c1cc(NC(=O)c2cccc(N3C(=O)c4ccccc4C3=O)c2)cc(C(=O)O)c1	·	8.0	98.0	103.0	-1.1	-2.0	110.2	i
Cc1cc(S(=O)(=O)N2CCOCC2)ccc1OCC(=O)Nc1ccc(Br)cc1F	·	0.8	99.0	102.0	-4.0	-3.0	108.2	i
SMILES	Dynein cargo inh	B2AR ag	MEKK2 WT-MEK5	MEKK3 PB1 HTS	ATG4B inh	MEKK2mut PB1 HTS	Beta2AR ag CP1	FAP fluor counter
CN(C(=O)c1ccc(NC(=O)Cc2cccc(NC(=O)C3CCN(C(=O)C4CCC4)CC3)c2)cc1)C1CC1	·	-7.6	·	·	-9.1	·	113.3	i
COc1c2c(cc3oc(CO[C@@H]4O[C@H](CO)[C@@H](O)[C@H](O)[C@H]4O)cc(=O)c13)O[C@H](C(C)(C)O)C2	·	15.8	·	·	4.9	·	·	·
CS(=O)(=O)Nc1ccc(C2=NN(S(C)(=O)=O)C(c3ccccc3)C2)cc1 (stereo not drawn)	-0.465	0.5	85.0	97.0	7.9	0.0	·	·
Nc1c(N=Nc2ccccc2F)c(=O)[nH]n1-c1ccccc1	0.0722	0.0	106.0	105.0	0.7	3.0	·	·
COC(=O)c1nn(-c2ccc(OC)cc2)c(=O)cc1Oc1cccc(Cl)c1	-0.467	2.2	94.0	101.0	-0.2	2.0	·	·
O=C(COc1ccc(F)cc1)N(Cc1cccc(Br)c1)C1CCS(=O)(=O)C1 (stereo not drawn)	·	52.8*	104.0	100.0	1.6	6.0	109.0	i
O=C(Cn1nc(-c2ccccc2)ccc1=O)Nc1ccc(NC(=O)c2ccccn2)cc1	0.136	125.0*	99.0	105.0	3.8	2.0	26.2*	i
Cc1ccc2c(c1)C1CN(C)CCC1N2C(=O)c1ccccc1NS(=O)(=O)c1ccc(F)cc1 (stereo not drawn)	-0.235	-0.2	103.0	102.0	-6.7	17.0	·	·
Cc1cccc(C)c1NC(=O)CN1CCN(CCCC(c2ccc(F)cc2)c2ccc(F)cc2)CC1	·	20.1	·	·	-9.5	·	104.0	i
Cc1nc2ccc(-c3nc4cc(N)ccc4o3)cc2[nH]1	0.264	42.7*	109.0	103.0	-7.6	3.0	117.8	i
COCC(C)NC(=O)CCS(=O)(=O)c1nc(-c2ccc(OC)cc2)cc(C(F)(F)F)n1 (stereo not drawn)	-3.16	52.6*	108.0	104.0	-6.5	10.0	24.6*!	i
O=C(CN1C(=O)c2ccccc2S1(=O)=O)c1ccc(Cl)cc1Cl	·	2.3	108.0	102.0	-4.8	7.0	·	·
OC(C#Cc1ccccn1)c1cccs1 (stereo not drawn)	-0.332	62.7*	106.0	107.0	-9.4	9.0	117.6	i
O=C(Nc1ccc2oc(-c3ccccc3F)nc2c1)c1ccccc1F	·	13.7	102.0	101.0	10.7	16.0	109.7	i
